Results published in paper PMC3149845 (The Journal of neuroscience : the official journal of the …, 2011).
Peptide text beside a SMILES is read from it.

Target: hTas1R2:S40T/I67S+hTas1R3 (Homo sapiens, UniProt Q8TE23, I67S/S40T)
Assay: Ca2+ mobilization, mutated human receptor
Format: cell-based
Details: aspartame 10mM, neotame 1mM, sucralose 2 mM; compared with hTas1R2/hTas1R3
Outline: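 Mutant hTas1R2 with hTas1R3 and Gα16-gust44 in HEK293E cells (50,000/well, 0.06 μg each plasmid per well); 44 h post-transfection, loaded with 3 μM Fluo-4 AM in HBSS/20 mM HEPES for 1 h. Fluorescence (ex 488/em 525 nm) recorded every 2 s, tastant at 30 s, 150 s further. ΔF/F normalized to the hTas1R2/hTas1R3 sucralose (2 mm) maximum; three independent experiments; one-way ANOVA with Tukey test.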

Sequence of hTas1R2:S40T/I67S+hTas1R3 (Q8TE23 20-839 S40T/I67S): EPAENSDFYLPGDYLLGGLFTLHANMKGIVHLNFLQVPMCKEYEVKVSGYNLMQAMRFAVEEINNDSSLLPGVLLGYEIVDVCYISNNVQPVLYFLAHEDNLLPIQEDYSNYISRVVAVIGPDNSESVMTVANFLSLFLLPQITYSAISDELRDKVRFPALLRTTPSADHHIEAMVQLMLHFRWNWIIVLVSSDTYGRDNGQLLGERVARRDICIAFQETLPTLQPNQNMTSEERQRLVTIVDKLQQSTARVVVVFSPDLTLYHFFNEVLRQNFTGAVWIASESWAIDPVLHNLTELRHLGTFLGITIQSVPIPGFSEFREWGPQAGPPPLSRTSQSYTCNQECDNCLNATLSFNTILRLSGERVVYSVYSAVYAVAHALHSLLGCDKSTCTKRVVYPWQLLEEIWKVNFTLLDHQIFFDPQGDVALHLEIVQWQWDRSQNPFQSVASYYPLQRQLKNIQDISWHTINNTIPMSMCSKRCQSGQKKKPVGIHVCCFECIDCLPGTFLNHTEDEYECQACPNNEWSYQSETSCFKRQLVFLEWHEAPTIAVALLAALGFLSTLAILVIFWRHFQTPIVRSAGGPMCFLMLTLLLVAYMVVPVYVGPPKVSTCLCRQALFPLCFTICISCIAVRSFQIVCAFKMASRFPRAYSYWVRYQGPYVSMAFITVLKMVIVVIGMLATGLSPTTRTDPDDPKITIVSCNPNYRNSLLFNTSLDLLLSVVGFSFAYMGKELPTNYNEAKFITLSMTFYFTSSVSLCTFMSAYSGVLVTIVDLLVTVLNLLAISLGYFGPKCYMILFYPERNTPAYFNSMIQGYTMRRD
Sequence of hTas1R2:S40T/I67S+hTas1R3 (Q7RTX0 21-852 partner): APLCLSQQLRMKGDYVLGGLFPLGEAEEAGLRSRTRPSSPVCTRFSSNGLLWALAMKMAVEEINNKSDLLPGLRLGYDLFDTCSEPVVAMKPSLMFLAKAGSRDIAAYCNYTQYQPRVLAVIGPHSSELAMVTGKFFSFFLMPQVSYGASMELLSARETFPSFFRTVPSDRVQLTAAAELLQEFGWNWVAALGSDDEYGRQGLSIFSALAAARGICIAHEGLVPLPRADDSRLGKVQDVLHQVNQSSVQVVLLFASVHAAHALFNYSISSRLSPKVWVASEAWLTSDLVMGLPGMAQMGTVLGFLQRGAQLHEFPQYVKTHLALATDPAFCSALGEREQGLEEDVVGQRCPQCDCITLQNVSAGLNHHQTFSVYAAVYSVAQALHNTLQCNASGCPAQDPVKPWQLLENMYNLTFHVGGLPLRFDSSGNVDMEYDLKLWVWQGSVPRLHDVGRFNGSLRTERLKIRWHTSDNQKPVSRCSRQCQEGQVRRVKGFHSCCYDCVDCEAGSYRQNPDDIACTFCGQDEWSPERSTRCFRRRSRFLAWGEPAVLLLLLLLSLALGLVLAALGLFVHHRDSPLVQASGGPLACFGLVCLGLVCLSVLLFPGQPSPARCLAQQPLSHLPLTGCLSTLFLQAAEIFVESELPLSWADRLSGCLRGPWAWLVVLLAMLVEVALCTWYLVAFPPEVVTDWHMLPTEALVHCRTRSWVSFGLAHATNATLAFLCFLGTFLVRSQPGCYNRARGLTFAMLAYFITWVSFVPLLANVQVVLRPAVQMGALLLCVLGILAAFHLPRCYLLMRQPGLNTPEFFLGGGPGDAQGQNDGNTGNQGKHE

With `COC(=O)[C@H](Cc1ccccc1)NC(=O)[C@@H](N)CC(=O)O` [aspartame, L-α-aspartly-L-phenylalanine methyl ester] (H-Asp-Phe-OMe) the “calcium response to sweetener” value was “greater than multiple mutants that contained the D142E mutant”.
